Experimental findings from PubChem BioAssay are described below.

Active and inactive are the calls of the source.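 The calls were made as follows, unless noted: active = NADPH fluorescence slope more negative than the mean of all samples by about 3 SD, 99.7% confidence; inactive = the rest.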

The nature of test [1]: inhibitors of TNFa-induced NFkB p65 translocation, primary screen, imaging, HUVEC, MLSMR starter and 10KST1 sets (AID 438;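 active = inhibition above 20% together with a positive visual image hit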;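 also: compound added about 3h40 before a 20 min TNFalpha stimulation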;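 as to inhibition: signal is the nuclear over cytoplasmic p65 intensity ratio per well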). To be noted: HUVEC TNFa-induced p65 nuclear translocation; cell count: measured here: nuclei count (cytotoxicity indicator), at 2.08 µM; inhibition: at 2 µM, stronger effect = higher value, 0% TNFa-plus-vehicle, 100% no-TNFa wells.
A short description of test [2]: inhibitors of E-selectin induction by TNFa, primary screen, imaging, HUVEC, immunofluorescence, MLSMR starter and 10KST1 sets (AID 487;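 active = visually confirmed hit in the image check and inhibition above 20%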;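 as to inhibition: signal is fraction of cell area covered by stained E-selectin grains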;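 as to nuclei count: 100% = median nuclei count of all wells on the same plate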). The settings on record: HUVEC TNFalpha-induced E-selectin immunofluorescence imaging, at 2 µM; inhibition: stronger effect = higher value; nuclei count: measured here: cell number, toxicity.
Test [3] is described as follows: DUSP6 inhibitors restoring Erk phosphorylation by chemical complementation, primary imaging in DUSP6-transfected HeLa (AID 609;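 active = compounds giving at least 50% inhibition in the cell-based MKP-3 phosphatase rescue imaging test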;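 as to inhibition: phospho-Erk level distribution per well compared with pooled transfected vehicle control wells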). The settings on record: HeLa MKP-3 transfected, phospho-Erk imaging KS statistic, at 10 µM, cells stimulated with TPA for 15 min.
Test [4] addresses Dual specificity protein phosphatase 6 (Homo sapiens) (UniProt Q16828). The description is as above. To be noted: HeLa MKP-3 transfected, phospho-Erk imaging KS statistic; at 10 µM; stronger effect = higher value; cells stimulated with TPA for 15 min.
In test [5] the target is Voltage-gated potassium channel subunit beta-2 (Rattus norvegicus) (UniProt P62483). Briefly: KvBeta enzyme negative modulators, primary screen, biochemical, NADPH fluorescence (AID 622;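 active = fluorescence slope higher than the sample average by over 3 SD, cut at about -0.22 in these data, passing the limit was not always enough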;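 also: slope of raw intensity against log time taken from 70 to 1610 s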). The settings on record: recombinant KvBeta, 4-cyanobenzaldehyde reduction, at 10 µM, stronger effect = higher value.
Sequence of Voltage-gated potassium channel subunit beta-2 (Rattus norvegicus) (P62483 whole entry, looked up): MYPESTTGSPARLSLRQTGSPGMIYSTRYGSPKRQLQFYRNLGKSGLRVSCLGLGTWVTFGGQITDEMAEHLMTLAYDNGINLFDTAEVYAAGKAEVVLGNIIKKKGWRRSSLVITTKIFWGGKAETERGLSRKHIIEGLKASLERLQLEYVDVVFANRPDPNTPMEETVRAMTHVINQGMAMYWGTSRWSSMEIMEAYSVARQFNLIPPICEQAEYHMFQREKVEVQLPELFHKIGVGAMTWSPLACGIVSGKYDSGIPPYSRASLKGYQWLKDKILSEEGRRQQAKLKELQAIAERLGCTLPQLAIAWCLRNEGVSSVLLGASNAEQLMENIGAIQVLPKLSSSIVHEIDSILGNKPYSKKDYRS
Test [6] shares this target. Description: KvBeta positive modulators, primary screen, biochemical, NADPH fluorescence (AID 623).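 Also: fluorescence intensity change per second fitted from 20 to 320 s.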 The settings on record: Recombinant KvBeta, NADPH fluorescence decrease slope, 10 min; at 10 µM; stronger effect = lower value.
For test [7], the target named is Muscarinic acetylcholine receptor M4 (Homo sapiens) (UniProt P08173). Description: compounds altering M4/GIRK thallium flux, either direction, primary screen, M4 allosteric agonist project, cell-based, HEK293 M4/GIRK, BTC-AM (AID 625;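 active = fluorescence slope after compound addition differing from the mean of all tested samples at 99.7% confidence, mostly higher but some lower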;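 also: thallium influx through GIRK channels coupled to M4 in HEK293 cells with BTC-AM dye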). The settings on record: at 10 µM, actives lie on both sides. In short, it runs like this:
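Material: M4/GIRK1/GIRK2 stable HEK293 cell line. Medium: pH 7.3 thallium assay buffer. Dosing: single compound concentration, 10 µM final. Schedule: 1 h dye loading, 2 min kinetic read. Measured by: kinetic fluorescence with BTC-AM dye. Read-out: post-addition slope, 15–24 s, of baseline-normalized fluorescence. Benchmarks: carbachol and DMSO controls.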

The nature of test [8]: inhibitors of larval lipid processing in zebrafish, primary screen, whole organism, PED6 fluorescence, gall bladder and intestine (AID 686;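 active = a full or partial loss of lipid-probe fluorescence in the fish gall bladder, intestine or both, judged by eye; inactive = no fluorescence loss, or compound toxic to the fish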;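 also: larvae 5 to 7 days old with five fish per well; signal comes from phospholipase A2 cleavage of quenched PED6 carried via bile; overnight exposure to compound and PED6 before scoring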). The settings on record: Zebrafish larvae PED6 lipid processing, fluorescence scoring; screened at 20 µM (by protocol). The essentials:
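System: live zebrafish larvae aged 5-7 days, whole organism; measure: graded gall bladder and intestinal fluorescence inhibition per well; incubation: overnight exposure; reagent: ingested quenched lipid PED6 at 100 nM; signal: By-eye fluorescence microscopy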

Test [9] is described as follows: inhibitors of Chlamydomonas gravitaxis, primary screen, whole organism, Chlamydomonas reinhardtii, WT vs cilia-less mutant, absorbance, 96-well (AID 463189;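 active = inhibition at or above 50% relative to wild type and mutant plate controls; inactive = inhibition below 50%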;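 also: 0% = wild type cc124 cells in DMSO and 100% = ciliumless bld1 mutant cells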). To be noted: OD600 absorbance, 2 days, at 10 µM, stronger effect = higher value.
The mark [10] stands for this setting: measured here: cell density z-score.
Where [11] appears, read: measured here: nuclear c-Myc green intensity z-score.
Where [12] appears, read: measured here: nuclear pErk red intensity z-score, stronger effect = higher value.

Sequence of Muscarinic acetylcholine receptor M4 (Homo sapiens) (P08173 whole entry, looked up): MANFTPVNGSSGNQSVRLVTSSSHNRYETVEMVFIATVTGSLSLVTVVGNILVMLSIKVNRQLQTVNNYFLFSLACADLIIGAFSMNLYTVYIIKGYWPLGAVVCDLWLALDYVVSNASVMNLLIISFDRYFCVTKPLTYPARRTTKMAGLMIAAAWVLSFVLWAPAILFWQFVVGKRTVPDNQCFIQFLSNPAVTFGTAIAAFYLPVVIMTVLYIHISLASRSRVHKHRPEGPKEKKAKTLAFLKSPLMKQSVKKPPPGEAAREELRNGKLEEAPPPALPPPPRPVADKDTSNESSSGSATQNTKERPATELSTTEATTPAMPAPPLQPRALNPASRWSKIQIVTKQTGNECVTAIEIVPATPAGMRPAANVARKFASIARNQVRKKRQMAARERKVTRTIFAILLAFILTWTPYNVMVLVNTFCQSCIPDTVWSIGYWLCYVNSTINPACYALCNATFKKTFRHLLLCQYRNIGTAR
Sequence of Dual specificity protein phosphatase 6 (Homo sapiens) (Q16828 whole entry, looked up): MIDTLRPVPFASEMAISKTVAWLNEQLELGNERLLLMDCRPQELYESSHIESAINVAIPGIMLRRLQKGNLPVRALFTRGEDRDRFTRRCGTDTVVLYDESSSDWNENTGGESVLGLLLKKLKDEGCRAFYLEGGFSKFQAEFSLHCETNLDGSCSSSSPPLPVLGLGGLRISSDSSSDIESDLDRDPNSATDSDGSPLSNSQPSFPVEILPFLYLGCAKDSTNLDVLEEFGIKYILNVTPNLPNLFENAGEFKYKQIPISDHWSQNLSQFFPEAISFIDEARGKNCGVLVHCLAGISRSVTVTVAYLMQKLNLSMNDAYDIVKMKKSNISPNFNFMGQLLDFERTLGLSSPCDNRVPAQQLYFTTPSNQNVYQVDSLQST

The inhibition is the relative decrease from the control value, in per cent. In the case of `COc1ccc(CC(=O)n2c(CC#N)nc3ccccc32)cc1OC`, the cell count in test [1] is 598. The inhibition was -10.9% (inactive) in test [1], -32.4% (inactive) in test [2], -0.233% (inactive) in test [4] and 9.22% (inactive) in test [9]. In addition, the nuclei count in test [2] amounted to 112%. The z-score in test [3] (setting [10]) is -0.393; in [3] (setting [11]), -2.03; in test [3] (setting [12]) it was 0.813. In addition, the fluorescence slope in [5] is -0.465 (inactive); in [7], 0.00563 (inactive). Besides, the NADPH fluorescence slope in [6] is -3.6e-05 (inactive). For the same compound, the compound was classed as inactive in test [8].

Take `CCCSc1nnc2n(Cc3ccccc3)c(=O)c3c4c(sc3n12)CCC4`: in test [1], the cell count came out at 405. Further, the inhibition is -0.7% (inactive) in test [1], -31.5% (inactive) in [2], -4.59% (inactive) in [4] and 9.79% (inactive) in [9]. In [2], this compound yielded a nuclei count of 170%. The z-score in [3] (setting [10]) is 0.317; in [3] (setting [11]), -0.563; in [3] (setting [12]) it was 1.11. Further, the fluorescence slope is -0.453 (inactive) in test [5] and 0.00548 (inactive) in test [7]. Moreover, the NADPH fluorescence slope in test [6] was -0.000111 (inactive). Besides, in [8], the result was inactive.

`O=C1CC(c2ccccc2)n2nc(N3C(=O)c4ccccc4C3=O)nc2N1` (centres undefined): the cell count in test [1] amounted to 397. For the same compound, the inhibition was 3% (inactive) in test [1], -72.9% (inactive) in test [2], 2.71% (inactive) in [4] and 21.6% (inactive) in [9]. In test [2], this compound returned a nuclei count of 114%. Also, the z-score in test [3] (setting [10]) is 0.561; in test [3] (setting [11]), 0.157; in [3] (setting [12]) it was -0.686. The fluorescence slope in test [5] is -0.441 (inactive); in test [7], 0.00457 (inactive). In [6], the NADPH fluorescence slope was -1.7e-05 (inactive). Moreover, the outcome in test [8] was inactive.

With `Brc1ccc2c(c1)CNc1c(ncnc1N1CCOCC1)O2`, the cell count in [1] came to 521. Further, the inhibition was -0.7% (inactive) in [1], 2% (inactive) in test [2], 3.42% (inactive) in test [4] and 24.2% (inactive) in test [9]. Besides, the nuclei count in test [2] was 90%. Further, the z-score in test [3] (setting [10]) was -1.15; in test [3] (setting [11]) it was 1.47; in [3] (setting [12]), 1.59. Further, the fluorescence slope in test [5] was -0.429 (inactive); in [7] it was 0.00419 (inactive). The NADPH fluorescence slope in [6] is 2.8e-05 (inactive). For the same compound, in [8], the call was inactive.

For the compound `Nc1nc2n(n1)C(c1ccc(F)cc1)CC(c1ccc(F)cc1)N2` (centres undefined), in test [1], the cell count worked out at 346. In addition, the inhibition in [1] was -13.8% (inactive); in test [2], -43.3% (inactive); in test [4], 5.65% (inactive); in test [9], 19.7% (inactive). In [2], this compound displayed a nuclei count of 97%. For the same compound, the z-score is -0.282 in test [3] (setting [10]), 0.742 in test [3] (setting [11]) and -0.273 in test [3] (setting [12]). Further, the values for the fluorescence slope in [5] and in [7] were -0.457 (inactive) and 0.00499 (inactive), respectively. The NADPH fluorescence slope in test [6] is -5.2e-05 (inactive). Further, the call in test [8] was inactive.

With `O=c1[nH]c2cnccc2n1-c1ccccc1`, in test [1], the cell count came out at 546. The inhibition is 1.5% (inactive) in test [1], -390% (inactive) in test [2], 9.91% (inactive) in test [4] and -6.57% (inactive) in test [9]. The nuclei count in [2] was determined as 162%. For the same compound, the figures for the z-score in test [3] (setting [10]), in test [3] (setting [11]) and in test [3] (setting [12]) were 1.25, -0.89 and -1.07, respectively. In addition, the values for the fluorescence slope in test [5] and in [7] were -0.404 (inactive) and 0.00569 (inactive), respectively. In addition, in test [6], the NADPH fluorescence slope is -4.6e-05 (inactive). Besides, in [8], the compound was classed as inactive.

For `COc1ccc(OCC(O)CN2C(=O)NC(C)(C)C2=O)cc1` (centres undefined), the cell count in test [1] stood at 617. Further, the inhibition in test [1] is -6.4% (inactive); in [2] it was 33.5% (inactive); in [4] it was 9.42% (inactive); in test [9], -2.72% (inactive). Moreover, the nuclei count in [2] amounted to 155%. The z-score in test [3] (setting [10]) was 0.439; in test [3] (setting [11]) it was -0.253; in [3] (setting [12]), -0.891. The fluorescence slope in [5] is -0.419 (inactive); in [7], 0.0058 (inactive). Also, the NADPH fluorescence slope in [6] was -3.6e-05 (inactive). In addition, the result in [8] was inactive.

Turning to `CC1=C(C#N)C(=O)OC(C)(C)C1`, in [1], the cell count amounted to 660. The inhibition is -3.9% (inactive) in test [1], -22.9% (inactive) in [2], -1.98% (inactive) in [4] and -18.3% (inactive) in [9]. In [2], the nuclei count was determined as 101%. Further, the z-score in [3] (setting [10]) was -2.1; in test [3] (setting [11]), 0.204; in test [3] (setting [12]) it was -1.02. In addition, the fluorescence slope in test [5] is -0.489 (inactive); in test [7], 0.00496 (inactive). In test [6], the NADPH fluorescence slope is -7.4e-05 (inactive). Further, the compound was classed as inactive in [8].

In the case of `COC(=O)CSc1nc(N)nc(C)c1Br`, the cell count in test [1] amounted to 688. In addition, the inhibition in [1] was -10% (inactive); in test [2], 23.8% (inactive); in test [4], -3.95% (inactive); in test [9], -4.73% (inactive). In addition, in test [2], the nuclei count amounted to 150%. Moreover, the z-score in test [3] (setting [10]) came out at 0.424; in [3] (setting [11]), 0.473; in test [3] (setting [12]), 0.0816. For the same compound, the fluorescence slope in test [5] was -0.429 (inactive); in test [7], 0.00418 (inactive). Besides, the NADPH fluorescence slope in [6] was -3.4e-05 (inactive). Moreover, in test [8], the compound was classed as inactive.

Turning to `COc1ccc(CC(=O)OCN2C(=O)c3ccccc3C2=O)cc1`, in test [1], the cell count is 518. Moreover, the inhibition in test [1] is -10.2% (inactive); in test [2], -70.2% (inactive); in test [4], 11.9% (inactive); in test [9], 20.5% (inactive). Also, the nuclei count in test [2] was determined as 138%. Besides, the z-score was 0.489 in test [3] (setting [10]), -1.2 in test [3] (setting [11]) and -0.603 in [3] (setting [12]). Further, the fluorescence slope in [5] was -0.359 (inactive); in test [7], 0.00563 (inactive). In addition, in test [6], the NADPH fluorescence slope was -1.7e-05 (inactive). Also, in test [8], the outcome was inactive.

Take `N#Cc1nc(-c2ccc(F)cc2)oc1N1CCCC1`: the cell count in test [1] worked out at 706. Also, the inhibition in test [1] is -7.6% (inactive); in test [2] it was 24.6% (inactive); in [4], 9.07% (inactive); in test [9], -3.17% (inactive). The nuclei count in [2] came to 148%. Moreover, the results for the z-score in [3] (setting [10]), in [3] (setting [11]) and in [3] (setting [12]) were 1.01, 1.06 and 0.859, respectively. The results for the fluorescence slope in [5] and in test [7] were -0.348 (inactive) and 0.0076 (inactive), respectively. In addition, the NADPH fluorescence slope in [6] is -9.4e-06 (inactive). In test [8], the result was inactive.

Turning to `CCCN(CCC)c1nc2ccccc2nc1C(C#N)C(=O)OC(C)COC` (centres undefined), the cell count in test [1] worked out at 586. Besides, the inhibition is -26.5% (inactive) in [1], 1.8% (inactive) in test [2], -12.6% (inactive) in test [4] and 26.1% (inactive) in test [9]. In test [2], this compound registered a nuclei count of 174%. Moreover, the z-score in [3] (setting [10]) was determined as 0.238; in [3] (setting [11]) it was 0.588; in test [3] (setting [12]), 0.413. Also, the results for the fluorescence slope in [5] and in [7] were -0.408 (inactive) and 0.00444 (inactive), respectively. Further, the NADPH fluorescence slope in test [6] is -7.9e-05 (inactive). Further, the compound was classed as inactive in test [8].

For the compound `Cn1c(=O)[nH]c(=O)c2c1nc(N1CCN(c3cccc(Cl)c3)CC1)n2CCCc1ccccc1`, the cell count in [1] came out at 620. Also, the inhibition in test [1] was -6% (inactive); in test [2], -19.3% (inactive); in test [4], 24% (inactive); in [9], -0.786% (inactive). For the same compound, in test [2], the nuclei count was 104%. The values for the z-score in [3] (setting [10]), in test [3] (setting [11]) and in test [3] (setting [12]) were 0.751, -1.24 and -0.00216, respectively. The fluorescence slope in [5] is -0.442 (inactive); in test [7], 0.0083 (inactive). The NADPH fluorescence slope in test [6] was -6.2e-05 (inactive). Besides, the call in test [8] was inactive.
